Laboratory results: ChEMBL document CHEMBL4680373, “Evaluation of 5-(Trifluoromethyl)-1,2,4-oxadiazole-Based Class IIa HDAC Inhibitors for Huntington's Disease” (ACS Med Chem Lett, 2021)
Converted amounts (≈) assume the structure as drawn.

Legend:
[1] = target: T1, Histone deacetylase 4 (Homo sapiens, UniProt P56524); test: Inhibition of HDAC4 (unknown origin) using Boc Lys(TFA) as substrate by fluorogenic assay
Summary of the method: (§1)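 Biochemical HDAC isoform assay with the artificial fluorogenic substrate Boc-Lys-(TFA)-AMC, which is specific to class IIa enzymes and HDAC8. IC50 taken as the geometric mean of three experiments.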

[2] = target: T1, Histone deacetylase 4; test: Inhibition of Class 2A HDAC4 in human Jurkat E6.1 cells using Boc-Lys-(TFA)-AMC as substrate by fluorogenic assay; type: cell-based
Summary of the method: (§2)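 Whole-cell assay in Jurkat E6.1 cells with artificial fluorogenic substrates: Boc-Lys-(TFA)-AMC for class IIa/HDAC8 activity, which in this line is mostly HDAC4, and Boc-Lys-(Ac)-AMC for class I/IIb activity. IC50 given as the geometric mean of three experiments.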

[3] = target: Histone deacetylase 1 (Homo sapiens, UniProt Q13547); test: Inhibition of HDAC1 (unknown origin) using Ac-Arg-Gly-Lys(Ac) as substrate by fluorogenic assay
[4] = target: Histone deacetylase 2 (Homo sapiens, UniProt Q92769); test: Inhibition of HDAC2 (unknown origin) using Ac-Arg-Gly-Lys(Ac) as substrate by fluorogenic assay
[5] = target: T2, Histone deacetylase 8 (Homo sapiens, UniProt Q9BY41); test: Inhibition of HDAC8 (unknown origin) using Boc-Lys(TFA) as substrate by fluorogenic assay; summary of the method: as §1
T2 sequence (Q9BY41 whole entry): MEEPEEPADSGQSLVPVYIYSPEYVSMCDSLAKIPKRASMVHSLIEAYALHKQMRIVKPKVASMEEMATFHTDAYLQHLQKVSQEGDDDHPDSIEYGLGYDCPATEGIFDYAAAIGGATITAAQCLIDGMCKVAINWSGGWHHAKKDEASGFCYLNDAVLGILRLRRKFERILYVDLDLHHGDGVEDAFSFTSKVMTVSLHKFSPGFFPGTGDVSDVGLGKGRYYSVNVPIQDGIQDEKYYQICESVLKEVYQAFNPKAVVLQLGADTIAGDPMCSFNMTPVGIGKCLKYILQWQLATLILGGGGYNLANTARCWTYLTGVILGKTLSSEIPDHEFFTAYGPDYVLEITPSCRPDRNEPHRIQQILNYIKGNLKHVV

[6] = target: T3, Protein deacetylase HDAC6 (Homo sapiens, UniProt Q9UBN7); test: Inhibition of HDAC6 (unknown origin) expressed in human HEK-Freestyle cells using Boc-Lys(Ac) as substrate by fluorogenic assay; type: cell-based
T3 sequence (Q9UBN7 whole entry): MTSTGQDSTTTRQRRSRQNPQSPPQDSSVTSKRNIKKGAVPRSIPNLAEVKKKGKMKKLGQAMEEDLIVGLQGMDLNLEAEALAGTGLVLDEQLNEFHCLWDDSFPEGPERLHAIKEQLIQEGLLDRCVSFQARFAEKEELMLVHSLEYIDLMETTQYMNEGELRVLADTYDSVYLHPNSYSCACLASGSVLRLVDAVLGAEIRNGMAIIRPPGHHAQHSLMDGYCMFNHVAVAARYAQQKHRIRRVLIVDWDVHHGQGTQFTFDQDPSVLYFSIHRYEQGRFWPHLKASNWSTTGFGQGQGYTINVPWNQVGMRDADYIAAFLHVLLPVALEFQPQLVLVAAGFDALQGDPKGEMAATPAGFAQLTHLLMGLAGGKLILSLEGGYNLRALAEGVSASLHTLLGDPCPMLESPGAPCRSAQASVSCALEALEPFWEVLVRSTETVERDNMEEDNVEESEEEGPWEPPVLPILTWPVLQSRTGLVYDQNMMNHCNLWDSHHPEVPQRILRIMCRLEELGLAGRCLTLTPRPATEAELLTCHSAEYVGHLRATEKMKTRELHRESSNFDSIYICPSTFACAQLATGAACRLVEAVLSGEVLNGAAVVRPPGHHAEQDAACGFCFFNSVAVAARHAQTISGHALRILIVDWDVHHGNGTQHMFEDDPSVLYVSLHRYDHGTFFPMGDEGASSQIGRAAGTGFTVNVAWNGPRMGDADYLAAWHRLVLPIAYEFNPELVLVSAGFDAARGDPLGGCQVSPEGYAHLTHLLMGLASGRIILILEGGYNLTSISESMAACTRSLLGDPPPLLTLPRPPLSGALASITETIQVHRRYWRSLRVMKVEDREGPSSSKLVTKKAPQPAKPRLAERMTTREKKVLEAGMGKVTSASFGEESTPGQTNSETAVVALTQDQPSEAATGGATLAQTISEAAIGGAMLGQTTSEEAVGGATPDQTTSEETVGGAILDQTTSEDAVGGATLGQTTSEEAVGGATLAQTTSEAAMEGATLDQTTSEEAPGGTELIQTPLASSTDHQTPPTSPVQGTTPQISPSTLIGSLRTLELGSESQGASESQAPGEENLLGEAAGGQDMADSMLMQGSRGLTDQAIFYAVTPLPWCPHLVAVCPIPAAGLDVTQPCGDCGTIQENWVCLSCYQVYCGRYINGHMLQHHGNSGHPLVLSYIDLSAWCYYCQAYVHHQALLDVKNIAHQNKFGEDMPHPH
Summary of the method: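 HDAC6 was supplied as lysate of HEK cells overexpressing the enzyme. Activity was read with the class I/IIb-specific fluorogenic substrate Boc-Lys-(Ac)-AMC. IC50 is the geometric mean of three experiments.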

[7] = Inhibition of Class 1/2b HDAC in human Jurkat E6.1 cells using Boc-Lys-(Ac)-AMC as substrate by fluorogenic assay; type: cell-based; summary of the method: as §2
[8] = Intrinsic Clearance in mouse liver microsomes; type: ADME, Microsome; conditions: read-out: CLH
[9] = Apparent permeability of the compound in dog MDCK-MDR1 cells; type: ADME, cell-based, Canis lupus familiaris
[10] = Kinetic solubility of the compound; type: physicochemical; conditions: read-out: Kinetic_solubility
[11] = Chemical stability of the compound in DMSO-d6 measured for 9 days at room temperature by 1H-NMR spectroscopy; type: physicochemical; conditions: 216 h; time 9 day
[12] = Efflux ratio of permeability from basolateral to apical over apical to basolateral side in dog MDCK-MDR1 cells relative to wild type MDCK cells; type: ADME, cell-based, Canis lupus familiaris
[13] = Selectivity index, ratio of IC50 for Class 1/2b HDAC in human Jurkat E6.1 cells using Boc-Lys-(Ac)-AMC as substrate to IC50 for Class 2A HDAC4 in human Jurkat E6.1 cells using Boc-Lys-(TFA)-AMC as substrate by fluorogenic assay
Summary of the method: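 Human Jurkat E6.1 cells were assayed with two fluorogenic substrates. Boc-Lys-(TFA)-AMC reports class IIa activity, mostly HDAC4 in this line, and Boc-Lys-(Ac)-AMC reports class I/IIb activity. IC50s are geometric means of three experiments.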

[14] = target: Histone deacetylase 5 (Homo sapiens, UniProt Q9UQL6); test: Inhibition of HDAC5 (unknown origin) using Boc Lys(TFA) as substrate by fluorogenic assay; summary of the method: as §1
[15] = target: Histone deacetylase 9 (Homo sapiens, UniProt Q9UKV0); test: Inhibition of HDAC9 (unknown origin) using Boc Lys(TFA) as substrate by fluorogenic assay; summary of the method: as §1
[16] = target: Histone deacetylase 3/Nuclear receptor corepressor 1 (HDAC3/NCoR1) (Homo sapiens); test: Inhibition of HDAC3/NCOR1 (unknown origin) using Boc-Lys(Ac) as substrate by fluorogenic assay

T1 sequence (P56524 whole entry, canonical isoform): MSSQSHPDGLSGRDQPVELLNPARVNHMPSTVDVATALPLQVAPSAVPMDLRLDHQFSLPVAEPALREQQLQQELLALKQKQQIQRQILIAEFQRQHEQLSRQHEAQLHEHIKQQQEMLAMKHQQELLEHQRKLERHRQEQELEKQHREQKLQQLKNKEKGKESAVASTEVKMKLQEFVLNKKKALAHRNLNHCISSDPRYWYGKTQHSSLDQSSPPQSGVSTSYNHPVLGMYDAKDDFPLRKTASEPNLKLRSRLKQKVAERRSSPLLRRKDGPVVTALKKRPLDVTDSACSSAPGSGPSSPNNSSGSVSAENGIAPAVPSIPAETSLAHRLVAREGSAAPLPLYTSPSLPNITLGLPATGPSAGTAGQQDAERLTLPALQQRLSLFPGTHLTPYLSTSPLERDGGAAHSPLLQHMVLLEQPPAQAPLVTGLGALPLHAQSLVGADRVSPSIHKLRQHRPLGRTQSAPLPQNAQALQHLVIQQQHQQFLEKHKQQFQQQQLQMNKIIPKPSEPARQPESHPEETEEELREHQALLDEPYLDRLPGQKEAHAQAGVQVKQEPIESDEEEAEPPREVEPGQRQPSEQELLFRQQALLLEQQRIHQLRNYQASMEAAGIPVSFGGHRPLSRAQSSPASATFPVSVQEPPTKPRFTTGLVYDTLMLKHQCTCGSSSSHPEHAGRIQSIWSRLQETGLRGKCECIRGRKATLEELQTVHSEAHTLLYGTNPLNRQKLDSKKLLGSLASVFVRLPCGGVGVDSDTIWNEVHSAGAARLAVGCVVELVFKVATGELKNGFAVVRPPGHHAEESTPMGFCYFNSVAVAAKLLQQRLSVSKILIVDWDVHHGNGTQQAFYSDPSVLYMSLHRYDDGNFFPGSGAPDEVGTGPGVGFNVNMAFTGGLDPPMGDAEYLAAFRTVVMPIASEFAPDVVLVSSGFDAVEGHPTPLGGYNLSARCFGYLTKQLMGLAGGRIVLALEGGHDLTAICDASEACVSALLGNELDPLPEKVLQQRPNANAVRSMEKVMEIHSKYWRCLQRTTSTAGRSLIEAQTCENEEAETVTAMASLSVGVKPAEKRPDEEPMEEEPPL
Histone deacetylase 2, sequence (Q92769 whole entry): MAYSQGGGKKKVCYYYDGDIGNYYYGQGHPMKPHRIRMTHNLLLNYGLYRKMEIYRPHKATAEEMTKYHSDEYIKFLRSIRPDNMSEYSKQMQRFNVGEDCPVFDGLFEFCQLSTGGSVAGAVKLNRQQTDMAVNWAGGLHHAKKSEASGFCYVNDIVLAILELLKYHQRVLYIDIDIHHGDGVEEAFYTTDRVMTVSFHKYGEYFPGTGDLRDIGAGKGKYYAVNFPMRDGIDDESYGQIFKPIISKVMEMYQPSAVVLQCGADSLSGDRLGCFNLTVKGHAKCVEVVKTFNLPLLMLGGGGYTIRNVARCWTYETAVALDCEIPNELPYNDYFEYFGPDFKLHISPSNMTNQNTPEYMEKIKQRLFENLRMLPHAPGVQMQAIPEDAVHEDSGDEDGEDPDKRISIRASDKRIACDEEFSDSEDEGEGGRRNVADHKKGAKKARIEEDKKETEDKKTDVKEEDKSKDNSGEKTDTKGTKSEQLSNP
Histone deacetylase 1, sequence (Q13547 whole entry): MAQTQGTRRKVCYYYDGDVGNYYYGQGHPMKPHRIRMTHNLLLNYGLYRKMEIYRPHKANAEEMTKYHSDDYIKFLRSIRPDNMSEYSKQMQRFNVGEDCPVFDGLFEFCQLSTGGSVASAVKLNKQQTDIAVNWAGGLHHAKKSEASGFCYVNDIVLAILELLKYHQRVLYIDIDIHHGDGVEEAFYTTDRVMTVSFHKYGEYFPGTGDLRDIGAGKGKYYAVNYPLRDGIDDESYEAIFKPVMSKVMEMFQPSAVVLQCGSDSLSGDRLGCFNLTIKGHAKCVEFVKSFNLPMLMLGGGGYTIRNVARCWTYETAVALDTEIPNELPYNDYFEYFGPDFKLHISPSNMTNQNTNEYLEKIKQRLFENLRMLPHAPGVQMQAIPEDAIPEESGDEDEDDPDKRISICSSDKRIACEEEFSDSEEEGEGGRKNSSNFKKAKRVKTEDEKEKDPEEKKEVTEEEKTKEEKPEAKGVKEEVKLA
Histone deacetylase 5, sequence (Q9UQL6 whole entry): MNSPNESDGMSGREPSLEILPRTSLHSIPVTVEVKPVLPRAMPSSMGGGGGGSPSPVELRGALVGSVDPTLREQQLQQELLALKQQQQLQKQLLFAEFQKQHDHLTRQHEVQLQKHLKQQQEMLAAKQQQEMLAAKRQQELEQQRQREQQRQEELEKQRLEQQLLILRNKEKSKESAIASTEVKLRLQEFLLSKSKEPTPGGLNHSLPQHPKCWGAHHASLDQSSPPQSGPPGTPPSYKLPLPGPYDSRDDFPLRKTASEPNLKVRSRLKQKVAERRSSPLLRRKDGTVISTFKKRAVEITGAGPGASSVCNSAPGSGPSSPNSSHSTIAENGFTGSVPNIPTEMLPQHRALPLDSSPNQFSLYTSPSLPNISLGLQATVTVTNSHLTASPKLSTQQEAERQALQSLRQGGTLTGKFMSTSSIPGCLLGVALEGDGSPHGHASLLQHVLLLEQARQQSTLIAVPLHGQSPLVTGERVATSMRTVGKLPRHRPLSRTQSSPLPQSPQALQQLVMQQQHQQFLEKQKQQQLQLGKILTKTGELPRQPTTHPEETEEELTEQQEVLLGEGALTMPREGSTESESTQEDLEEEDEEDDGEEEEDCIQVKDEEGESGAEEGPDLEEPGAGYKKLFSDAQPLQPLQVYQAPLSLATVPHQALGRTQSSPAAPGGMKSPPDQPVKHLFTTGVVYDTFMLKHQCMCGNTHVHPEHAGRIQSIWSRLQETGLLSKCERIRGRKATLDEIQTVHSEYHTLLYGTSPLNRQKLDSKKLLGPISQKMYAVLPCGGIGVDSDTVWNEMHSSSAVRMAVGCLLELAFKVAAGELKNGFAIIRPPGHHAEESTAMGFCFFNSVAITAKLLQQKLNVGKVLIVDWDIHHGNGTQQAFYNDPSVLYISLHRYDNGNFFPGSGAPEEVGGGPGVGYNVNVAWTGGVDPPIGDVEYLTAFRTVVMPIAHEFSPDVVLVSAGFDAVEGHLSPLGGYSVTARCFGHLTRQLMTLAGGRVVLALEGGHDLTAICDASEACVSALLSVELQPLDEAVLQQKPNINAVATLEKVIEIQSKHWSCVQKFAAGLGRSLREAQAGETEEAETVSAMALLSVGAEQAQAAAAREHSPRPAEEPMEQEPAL
Histone deacetylase 9, sequence (Q9UKV0 whole entry): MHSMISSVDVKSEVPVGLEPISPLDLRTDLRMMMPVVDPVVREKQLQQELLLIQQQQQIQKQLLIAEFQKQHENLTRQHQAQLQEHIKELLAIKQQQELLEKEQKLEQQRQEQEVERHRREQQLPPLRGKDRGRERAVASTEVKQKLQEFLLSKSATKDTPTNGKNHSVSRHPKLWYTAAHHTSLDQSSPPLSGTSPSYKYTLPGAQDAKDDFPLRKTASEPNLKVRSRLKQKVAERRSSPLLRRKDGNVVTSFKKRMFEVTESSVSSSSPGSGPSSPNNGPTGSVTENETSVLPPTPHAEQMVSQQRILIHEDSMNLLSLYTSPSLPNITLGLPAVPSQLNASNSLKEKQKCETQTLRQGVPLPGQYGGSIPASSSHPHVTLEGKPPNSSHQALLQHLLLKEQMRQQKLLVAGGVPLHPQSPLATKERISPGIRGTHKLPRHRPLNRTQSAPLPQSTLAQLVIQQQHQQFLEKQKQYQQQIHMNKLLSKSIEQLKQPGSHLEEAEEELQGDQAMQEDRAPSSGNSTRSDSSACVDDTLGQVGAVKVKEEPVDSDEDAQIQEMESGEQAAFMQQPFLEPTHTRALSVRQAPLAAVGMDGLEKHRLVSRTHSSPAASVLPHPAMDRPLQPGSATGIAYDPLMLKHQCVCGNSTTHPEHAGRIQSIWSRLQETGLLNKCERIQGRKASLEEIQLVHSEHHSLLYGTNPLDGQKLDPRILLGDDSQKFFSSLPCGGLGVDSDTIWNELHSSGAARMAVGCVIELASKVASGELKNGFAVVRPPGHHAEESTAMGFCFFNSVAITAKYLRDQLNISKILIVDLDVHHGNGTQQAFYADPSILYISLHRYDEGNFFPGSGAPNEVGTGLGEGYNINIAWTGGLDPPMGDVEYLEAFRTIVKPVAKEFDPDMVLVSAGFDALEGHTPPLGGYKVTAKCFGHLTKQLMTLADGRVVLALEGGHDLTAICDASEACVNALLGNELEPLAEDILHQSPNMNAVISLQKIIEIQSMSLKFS

## CCCN(CCC)C[C@@H](C)NC(=O)c1ccc(-c2nc(C(F)(F)F)no2)cc1
[1]
  IC50: 28000 nM
[2]
  IC50: > 50000 nM

## CCCN(CCC)C[C@@H](C)NC(=O)c1ccc(-c2noc(C(F)(F)F)n2)cc1
[3]
  IC50: 6000 nM
[4]
  IC50: 9300 nM
[5]
  IC50: 2900 nM
[6]
  IC50: 6400 nM
[7]
  IC50: 3000 nM
[8]
  CLint scaled: 834 mL/min/kg
[9]
  Papp: 54.1 ×10⁻⁶ cm/s
[10]
  solubility kinetic: 140 µM (≈ 55.8 µg/mL)
[11]
  Stabilty: Stable

## C[C@H](CN1CCCCC1)NC(=O)c1ccc(-c2noc(C(F)(F)F)n2)cc1
[7]
  IC50: 9000 nM
[2]
  IC50: 70 nM
[8]
  CLint scaled: 66 mL/min/kg
[12]
  Ratio: 1.6
[10]
  solubility kinetic: 157 µM (≈ 60 µg/mL)
[13]
  Ratio IC50: 129

## C[C@H](CN1CCC[C@H]1C)NC(=O)c1ccc(-c2noc(C(F)(F)F)n2)cc1
[1]
  IC50: 70 nM
[7]
  IC50: 14000 nM
[2]
  IC50: 600 nM
[10]
  solubility kinetic: 178 µM (≈ 68.1 µg/mL)

## C[C@H](CN1CCCC1)NC(=O)c1ccc(-c2noc(C(F)(F)F)n2)cc1
[1]
  IC50: 10 nM
[7]
  IC50: 10000 nM
[2]
  IC50: 70 nM
[8]
  CLint scaled: 65 mL/min/kg
[12]
  Ratio: 2.2
[10]
  solubility kinetic: 178 µM (≈ 65.6 µg/mL)
[13]
  Ratio IC50: 143

## C[C@H](CN1CCC[C@@H](OC(F)F)C1)NC(=O)c1ccc(-c2noc(C(F)(F)F)n2)cc1
[1]
  IC50: 20 nM
[7]
  IC50: 3600 nM
[2]
  IC50: 60 nM
[8]
  CLint scaled: 661 mL/min/kg
[12]
  Ratio: 1.2
[13]
  Ratio IC50: 60

## O=C(NCCN1CCCC1)c1ccc(-c2noc(C(F)(F)F)n2)cc1
[1]
  IC50: 30 nM
[14]
  IC50: 90 nM
[15]
  IC50: 70 nM
[3]
  IC50: 13000 nM
[4]
  IC50: 26000 nM
[5]
  IC50: 2800 nM
[6]
  IC50: 9800 nM
[7]
  IC50: 3700 nM
[2]
  IC50: 250 nM
[8]
  CLint scaled: 76 mL/min/kg
[9]
  Papp: 60.4 ×10⁻⁶ cm/s
[10]
  solubility kinetic: 169 µM (≈ 59.9 µg/mL)
[16]
  IC50: 5100 nM

## C[C@H](CN1CCC(F)(F)CC1)NC(=O)c1ccc(-c2noc(C(F)(F)F)n2)cc1
[1]
  IC50: 130 nM
[7]
  IC50: > 50000 nM
[2]
  IC50: 380 nM
[10]
  solubility kinetic: 25 µM (≈ 10.5 µg/mL)
[13]
  Ratio IC50: >132

## CCCN(CCC)C[C@@H](C)NC(=O)c1ccc(-c2noc(C)n2)cc1
[1]
  IC50: > 50000 nM
[2]
  IC50: > 50000 nM

## C[C@H](CN1CCC(F)(F)C1)NC(=O)c1ccc(-c2noc(C(F)(F)F)n2)cc1
[1]
  IC50: 230 nM
[7]
  IC50: > 50000 nM
[2]
  IC50: 1300 nM
[10]
  solubility kinetic: 52 µM (≈ 21 µg/mL)
[13]
  Ratio IC50: >38

## C[C@@H](CN1CCCC1)NC(=O)c1ccc(-c2noc(C(F)(F)F)n2)cc1
[1]
  IC50: 50 nM
[7]
  IC50: 43000 nM
[2]
  IC50: 730 nM
[13]
  Ratio IC50: 59

## C[C@H](CN1CCCC(C)(C)C1)NC(=O)c1ccc(-c2noc(C(F)(F)F)n2)cc1
[1]
  IC50: 2 nM
[7]
  IC50: 520 nM
[2]
  IC50: 10 nM
[8]
  CLint scaled: 1290 mL/min/kg
[12]
  Ratio: 1
[10]
  solubility kinetic: 150 µM (≈ 61.6 µg/mL)
[13]
  Ratio IC50: 52

## CCCN(CCC)C[C@@H](C)NC(=O)c1ccc(-c2noc(C(F)F)n2)cc1
[1]
  IC50: 890 nM
[2]
  IC50: 19000 nM

## CCCN(CCC)C[C@@H](C)NC(=O)c1ccc(-c2ncon2)cc1
[1]
  IC50: > 50000 nM
[2]
  IC50: > 50000 nM

## C[C@H](CN1CCC(F)CC1)NC(=O)c1ccc(-c2noc(C(F)(F)F)n2)cc1
[1]
  IC50: 30 nM
[7]
  IC50: 10300 nM
[2]
  IC50: 100 nM
[8]
  CLint scaled: 214 mL/min/kg
[12]
  Ratio: 1.2
[13]
  Ratio IC50: 103

## C[C@H](CN1CCCCCC1)NC(=O)c1ccc(-c2noc(C(F)(F)F)n2)cc1
[1]
  IC50: 10 nM
[7]
  IC50: 1700 nM
[2]
  IC50: 30 nM
[8]
  CLint scaled: 128 mL/min/kg
[12]
  Ratio: 1.2
[13]
  Ratio IC50: 57

## CC(C)(CN1CCCC1)NC(=O)c1ccc(-c2noc(C(F)(F)F)n2)cc1
[1]
  IC50: 280 nM
[7]
  IC50: 12000 nM
[2]
  IC50: 310 nM
[13]
  Ratio IC50: 39

## O=C(NC1(CN2CCCC2)CC1)c1ccc(-c2noc(C(F)(F)F)n2)cc1
[1]
  IC50: 40 nM
[7]
  IC50: 6400 nM
[2]
  IC50: 180 nM
[13]
  Ratio IC50: 36

## C[C@H](CN1CCC[C@H](OC(F)F)C1)NC(=O)c1ccc(-c2noc(C(F)(F)F)n2)cc1
[1]
  IC50: 3 nM
[7]
  IC50: 1500 nM
[2]
  IC50: 10 nM
[8]
  CLint scaled: 757 mL/min/kg
[12]
  Ratio: 1.1
[10]
  solubility kinetic: 51 µM (≈ 22.9 µg/mL)
[13]
  Ratio IC50: 150
